# Measured values from ChEMBL document CHEMBL1817631, “Synthesis and characterization of tritylthioethanamine derivatives with potent KSP inhibitory activity” (Bioorg Med Chem, 2011).
# Active and inactive are the calls of the source. The rule behind the calls is not given here.
# Legend:
# [1] = test system: SN12C; test: Growth inhibition of human SN12C cells; assay type: functional
# [2] = test system: HCT-15; test: Growth inhibition of human HCT15 cells; assay type: functional
# [3] = test system: HT-29; test: Growth inhibition of human HT-29 cells; assay type: functional
# [4] = test system: SW-620; test: Growth inhibition of human SW620 cells; assay type: functional
# [5] = test system: NCI-H322M; test: Growth inhibition of human NCI-H322M cells; assay type: functional
# [6] = test system: SF-539; test: Growth inhibition of human SF539 cells; assay type: functional
# [7] = test system: HL-60(TB); test: Growth inhibition of human HL-60(TB) cells; assay type: functional
# [8] = test system: ACHN; test: Growth inhibition of human ACHN cells; assay type: functional
# [9] = test system: SK-MEL-28; test: Growth inhibition of human SK-MEL-28 cells; assay type: functional
# [10] = test system: LOX IMVI; test: Growth inhibition of human LOXIMVI cells; assay type: functional
# [11] = test system: UACC-62; test: Growth inhibition of human UACC62 cells; assay type: functional
# [12] = test system: SNB-75; test: Growth inhibition of human SNB75 cells; assay type: functional
# [13] = test system: SK-MEL-5; test: Growth inhibition of human SK-MEL-5 cells; assay type: functional
# [14] = Growth inhibition of human […] cells; assay type: functional
# [15] = test system: UO-31; test: Growth inhibition of human UO31 cells; assay type: functional
# [16] = test system: HCC 2998; test: Growth inhibition of human HCC2998 cells; assay type: functional
# [17] = test system: TK-10; test: Growth inhibition of human TK10 cells; assay type: functional
# [18] = test system: OVCAR-5; test: Growth inhibition of human OVCAR5 cells; assay type: functional
# [19] = test system: M14; test: Growth inhibition of human M14 cells; assay type: functional
# [20] = test system: SNB-19; test: Growth inhibition of human SNB19 cells; assay type: functional
# [21] = test system: HeLa; test: Induction of KSP depletion in human HeLa cells after 4 hrs by immunofluorescence analysis; assay type: functional, cell-based
# How it was run: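 HeLa cells were treated 4 h across a concentration series of compound in DMSO, then fixed in 100% MeOH at −20 °C. They were probed overnight at 4 °C with mouse anti-KSP and rabbit anti-EB1 to mark microtubules, with Alexa Fluor secondaries and DNA counterstain. KSP (green channel) images were taken at equivalent exposure times.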
# [22] = test system: NCI-H226; test: Growth inhibition of human NCI-H226 cells; assay type: functional
# [23] = biological target: T1, Kinesin-like protein Klp61F (Drosophila melanogaster) (UniProt P46863); test: Inhibition of Drosophila melanogaster Klp61F in S2 cells at 100 uM up to 7 hrs by immunofluorescence analysis; assay type: cell-based
# T1 sequence (whole entry): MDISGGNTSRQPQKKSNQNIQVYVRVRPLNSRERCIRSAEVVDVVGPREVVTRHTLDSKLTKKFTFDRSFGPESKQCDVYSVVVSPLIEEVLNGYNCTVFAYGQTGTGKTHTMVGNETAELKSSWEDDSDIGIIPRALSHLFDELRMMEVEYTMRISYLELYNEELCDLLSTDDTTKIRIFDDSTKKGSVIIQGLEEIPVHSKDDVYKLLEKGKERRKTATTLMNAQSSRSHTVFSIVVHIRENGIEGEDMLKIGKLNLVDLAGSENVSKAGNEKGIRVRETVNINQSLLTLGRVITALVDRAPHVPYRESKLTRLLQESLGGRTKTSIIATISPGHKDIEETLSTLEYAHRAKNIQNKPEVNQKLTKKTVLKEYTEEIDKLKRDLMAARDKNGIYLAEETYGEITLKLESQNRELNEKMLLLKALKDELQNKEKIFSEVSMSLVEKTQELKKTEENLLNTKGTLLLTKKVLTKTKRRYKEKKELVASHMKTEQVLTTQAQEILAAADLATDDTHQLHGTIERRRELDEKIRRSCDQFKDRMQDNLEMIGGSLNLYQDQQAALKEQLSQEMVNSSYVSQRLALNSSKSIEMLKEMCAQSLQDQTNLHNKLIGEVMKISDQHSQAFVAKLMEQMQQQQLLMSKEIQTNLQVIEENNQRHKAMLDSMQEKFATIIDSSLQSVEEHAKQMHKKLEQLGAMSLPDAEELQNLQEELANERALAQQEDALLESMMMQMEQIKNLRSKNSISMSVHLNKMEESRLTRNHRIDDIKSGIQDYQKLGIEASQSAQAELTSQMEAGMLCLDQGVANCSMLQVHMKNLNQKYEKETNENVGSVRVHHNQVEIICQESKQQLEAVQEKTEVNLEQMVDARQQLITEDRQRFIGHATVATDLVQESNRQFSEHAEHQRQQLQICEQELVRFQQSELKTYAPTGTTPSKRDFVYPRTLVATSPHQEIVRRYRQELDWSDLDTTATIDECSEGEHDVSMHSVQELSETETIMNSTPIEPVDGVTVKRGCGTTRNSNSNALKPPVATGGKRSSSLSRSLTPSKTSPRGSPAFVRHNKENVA
# How it was run: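 Drosophila S2 cells were exposed to compound over a three-log concentration range up to 100 μM, with treatments extending up to 7 h. Bipolar spindle formation was scored by immunofluorescence.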
# [24] = Inhibition of bipolar spindle formation in Strongylocentrotus purpuratus eggs; assay type: functional, Egg
# How it was run: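 S. purpuratus eggs (gametes released with 0.5M KCl) were fertilized in artificial seawater with 2 mM 3-amino triazole and stripped of envelopes 20 min post-fertilization. They were then cultured with 0.1% DMSO or inhibitor at 100 nM–100 μM, fixed at first mitosis and stained for microtubules and DNA. 100 cells per condition were scored for bipolar spindles to derive EC50.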
# [25] = test system: SK-OV-3; test: Growth inhibition of human SKOV3 cells; assay type: functional
# [26] = test system: OVCAR-3; test: Growth inhibition of human OVCAR3 cells; assay type: functional
# [27] = test system: EKVX; test: Growth inhibition of human EKVX cells; assay type: functional
# [28] = test system: OVCAR-8; test: Growth inhibition of human OVCAR8 cells; assay type: functional
# [29] = test system: NCI-H23; test: Growth inhibition of human NCI-H23 cells; assay type: functional
# [30] = test system: UACC-257; test: Growth inhibition of human UACC257 cells; assay type: functional
# [31] = test system: SK-OV-3; test: Ratio of GI50 for human M14 cells to GI50 for human SK-OV-3 cells; assay type: functional
# [32] = test system: MOLT-4; test: Growth inhibition of human MOLT4 cells; assay type: functional
# [33] = test system: 786-0; test: Growth inhibition of human 786-0 cells; assay type: functional
# [34] = test system: SK-MEL-2; test: Growth inhibition of human SK-MEL-2 cells; assay type: functional
# [35] = test system: SF-295; test: Growth inhibition of human SF295 cells; assay type: functional
# [36] = test system: A549; test: Growth inhibition of human A549 cells; assay type: functional
# [37] = test system: K562; test: Growth inhibition of human K562 cells; assay type: functional
# [38] = test system: HeLa; test: Inhibition of bipolar spindle formation in human HeLa cells at 1 uM; assay type: functional, cell-based
# How it was run: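 HeLa cells were grown in MEM with Earle's BSS, 10% FBS, sodium bicarbonate and pyruvate at 37°C in 5% CO2. They were exposed to compound in DMSO for 4 h, with 0.1% DMSO as carrier control. Cells were fixed in −20°C methanol and immunostained for tubulin, with DNA counterstained. Bipolar spindle formation was scored in 100 mitotic cells per condition.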
# [39] = biological target: Kinesin-like protein KIF11 (Homo sapiens, UniProt P52732); test: Inhibition of human recombinant microtubule-activated KSP motor domain ATPase activity after 10 mins by end-point assay
# Sequence of Kinesin-like protein KIF11 (P52732 whole entry, the tested form may be a part): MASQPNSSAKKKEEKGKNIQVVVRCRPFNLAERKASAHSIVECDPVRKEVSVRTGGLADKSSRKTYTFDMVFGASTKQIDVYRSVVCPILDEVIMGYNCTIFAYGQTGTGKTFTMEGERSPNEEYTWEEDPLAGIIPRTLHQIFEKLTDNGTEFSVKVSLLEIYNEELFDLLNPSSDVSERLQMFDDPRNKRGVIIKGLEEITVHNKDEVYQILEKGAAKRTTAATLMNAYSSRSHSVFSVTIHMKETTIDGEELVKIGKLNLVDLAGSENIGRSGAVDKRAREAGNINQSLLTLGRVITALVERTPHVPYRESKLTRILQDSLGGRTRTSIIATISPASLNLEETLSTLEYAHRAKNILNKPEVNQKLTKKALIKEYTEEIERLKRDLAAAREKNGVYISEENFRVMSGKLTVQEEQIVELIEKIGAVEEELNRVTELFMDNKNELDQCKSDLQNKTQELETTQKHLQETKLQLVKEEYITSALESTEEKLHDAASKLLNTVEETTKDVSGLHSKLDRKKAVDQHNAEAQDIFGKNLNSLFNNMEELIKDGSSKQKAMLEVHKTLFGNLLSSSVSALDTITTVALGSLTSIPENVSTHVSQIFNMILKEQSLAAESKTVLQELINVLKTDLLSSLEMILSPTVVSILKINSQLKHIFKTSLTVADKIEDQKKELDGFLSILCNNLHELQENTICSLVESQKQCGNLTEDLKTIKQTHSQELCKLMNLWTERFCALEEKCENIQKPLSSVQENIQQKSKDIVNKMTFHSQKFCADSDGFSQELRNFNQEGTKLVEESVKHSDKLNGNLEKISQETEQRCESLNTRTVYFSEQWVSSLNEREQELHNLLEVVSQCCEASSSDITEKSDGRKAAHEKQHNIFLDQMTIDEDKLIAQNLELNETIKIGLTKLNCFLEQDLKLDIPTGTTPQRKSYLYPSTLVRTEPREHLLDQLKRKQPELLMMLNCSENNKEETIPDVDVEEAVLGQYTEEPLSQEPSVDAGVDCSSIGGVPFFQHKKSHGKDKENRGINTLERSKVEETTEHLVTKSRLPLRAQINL
# [40] = test system: SR; test: Growth inhibition of human SR cells; assay type: functional
# [41] = test system: IGROV-1; test: Growth inhibition of human IGROV1 cells; assay type: functional
# [42] = test system: CCRF-CEM; test: Growth inhibition of human CCRF-CEM cells; assay type: functional
# [43] = test system: HeLa; test: Effect on interphase microtubule organization in human HeLa cells at 1 uM; assay type: functional, cell-based
# How it was run: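 HeLa cells were grown in MEM/Earle's BSS with 10% FBS at 37 °C and 5% CO2, then treated 4 h with 1 μM compound or 0.1% DMSO carrier. Cells were fixed in 100% MeOH at −20 °C and blocked in PBS-5% BSA. They were stained overnight at 4 °C with mouse anti-tubulin and for DNA, then imaged by epifluorescence with structured illumination.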
# [44] = test system: HOP-62; test: Growth inhibition of human HOP62 cells; assay type: functional
# [45] = test system: HCT-116; test: Growth inhibition of human HCT116 cells; assay type: functional
# [46] = test system: SF-268; test: Growth inhibition of human SF268 cells; assay type: functional
# [47] = test system: Malme-3M; test: Growth inhibition of human MALME-3M cells; assay type: functional
# [48] = test system: NCI-H522; test: Growth inhibition of human NCI-H522 cells; assay type: functional
# [49] = test system: OVCAR-4; test: Growth inhibition of human OVCAR4 cells; assay type: functional
# [50] = test system: U-251; test: Growth inhibition of human U251 cells; assay type: functional
# [51] = test system: CAKI-1; test: Growth inhibition of human Caki1 cells; assay type: functional
# [52] = test system: COLO 205; test: Growth inhibition of human COLO205 cells; assay type: functional
structure (smiles),measurement,setting,value
CCOC(=O)C1=C(C)NC(=S)NC1c1cccc(O)c1 (centres undefined) [MONASTROL],GI50,[1],39800 nM
same,GI50,[2],39800 nM
same,GI50,[3],79400 nM
same,GI50,[4],39800 nM
same,GI50,[5],39800 nM
same,GI50,[6],50100 nM
same,GI50,[7],25100 nM
same,GI50,[8],79400 nM
same,GI50,[9],79400 nM
same,GI50,[10],79400 nM
same,GI50,[11],39800 nM
same,GI50,[12],39800 nM
same,GI50,[13],39800 nM
same,GI50,[14],31600 nM
same,GI50,[15],100000 nM
same,GI50,[16],39800 nM
same,GI50,[17],100000 nM
same,GI50,[18],79400 nM
same,GI50,[19],25100 nM
same,GI50,[20],79400 nM
N[C@@H](CSC(c1ccccc1)(c1ccccc1)c1ccccc1)C(=O)O [S-TRITYL-L-CYSTEINE],Activity,[21],Dose-dependent effect
same,GI50,[22],100000 nM
same,inhibition,[23],inactive
same,GI50,[15],100000 nM
same,EC50,[24],≥ 100000 nM
same,GI50,[18],100000 nM
same,GI50,[25],100000 nM
COc1ccc(C(SC[C@@H](N)C(=O)O)(c2ccccc2)c2ccccc2)cc1,inhibition,[23],inactive
COc1ccc(C(SC[C@H](N)C(=O)O)(c2ccccc2)c2ccccc2)cc1,inhibition,[23],inactive
COc1ccc(C(SC[C@@H](N)CO)(c2ccccc2)c2ccccc2)cc1,inhibition,[23],inactive
COc1ccc(C(SCCN)(c2ccccc2)c2ccccc2)cc1,GI50,[1],130 nM
same,GI50,[26],150 nM
same,GI50,[27],390 nM
same,GI50,[28],120 nM
same,GI50,[29],510 nM
same,GI50,[2],50 nM
same,GI50,[3],350 nM
same,GI50,[30],700 nM
same,GI50,[4],70 nM
same,RatioGI50,[31],1250
same,GI50,[32],500 nM
same,GI50,[5],60 nM
same,GI50,[6],250 nM
same,GI50,[8],690 nM
same,GI50,[33],400 nM
same,GI50,[9],640 nM
same,GI50,[34],60 nM
same,GI50,[35],180 nM
same,GI50,[10],500 nM
same,GI50,[22],1740 nM
same,GI50,[11],400 nM
same,GI50,[36],100 nM
same,GI50,[12],600 nM
same,GI50,[37],40 nM
same,inhibition,[38],Active
same,IC50,[39],136 nM
same,GI50,[40],130 nM
same,GI50,[13],50 nM
same,GI50,[41],150 nM
same,GI50,[14],310 nM
same,GI50,[42],160 nM
same,inhibition,[23],inactive
same,GI50,[15],500 nM
same,GI50,[16],240 nM
same,Activity,[43],inactive
same,GI50,[44],660 nM
same,GI50,[45],40 nM
same,GI50,[17],1560 nM
same,GI50,[46],150 nM
same,GI50,[18],570 nM
same,GI50,[47],220 nM
same,GI50,[19],30 nM
same,GI50,[48],40 nM
same,GI50,[49],1400 nM
same,GI50,[20],340 nM
same,GI50,[50],50 nM
same,GI50,[51],190 nM
same,GI50,[25],80 nM
same,GI50,[52],210 nM
